Measured values as given in ChEMBL document CHEMBL1154384, “New classes of potent and bioavailable human renin inhibitors” (Bioorg Med Chem Lett, 2009).

Legend:
[1] = Dissociation constant, pKa of the compound; type: physicochemical
Summary of the method: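 pKa of the template's secondary amine, measured experimentally. Compounds poorly soluble in water in their neutral form were measured in solvent mixtures, so their values could only be estimated.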

Renin [2] = molecular target: T1, Renin (Homo sapiens, UniProt P00797); assay: Inhibition of human rennin in buffer assessed as accumulation of angiotensin 1 using human tetradecapeptide by immunoassay
T1 sequence (P00797 whole entry): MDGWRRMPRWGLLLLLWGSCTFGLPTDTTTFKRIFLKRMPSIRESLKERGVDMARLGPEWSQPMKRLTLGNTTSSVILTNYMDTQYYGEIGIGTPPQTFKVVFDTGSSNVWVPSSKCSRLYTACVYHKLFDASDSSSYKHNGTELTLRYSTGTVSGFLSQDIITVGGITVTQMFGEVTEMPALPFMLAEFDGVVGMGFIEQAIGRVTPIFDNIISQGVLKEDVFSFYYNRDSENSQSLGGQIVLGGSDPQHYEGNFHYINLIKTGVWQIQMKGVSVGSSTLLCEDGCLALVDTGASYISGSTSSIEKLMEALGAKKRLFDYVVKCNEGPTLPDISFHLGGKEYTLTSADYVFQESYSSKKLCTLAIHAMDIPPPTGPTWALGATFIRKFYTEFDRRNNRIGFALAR

Renin [3] = molecular target: T1, Renin; assay: Inhibition of human rennin in human plasma assessed as accumulation of angiotensin 1 using human tetradecapeptide by immunoassay; type: cell-free
[4] = Oral bioavailability in Wistar rat at 10 mg/kg; type: ADME, organism-based; details: in vivo
Cytochrome P450 3A4 = Cytochrome P450 3A4 (Homo sapiens, UniProt P08684); assay: Inhibition of CYP3A4; type: ADME
Chain of Cytochrome P450 3A4 (P08684 whole entry): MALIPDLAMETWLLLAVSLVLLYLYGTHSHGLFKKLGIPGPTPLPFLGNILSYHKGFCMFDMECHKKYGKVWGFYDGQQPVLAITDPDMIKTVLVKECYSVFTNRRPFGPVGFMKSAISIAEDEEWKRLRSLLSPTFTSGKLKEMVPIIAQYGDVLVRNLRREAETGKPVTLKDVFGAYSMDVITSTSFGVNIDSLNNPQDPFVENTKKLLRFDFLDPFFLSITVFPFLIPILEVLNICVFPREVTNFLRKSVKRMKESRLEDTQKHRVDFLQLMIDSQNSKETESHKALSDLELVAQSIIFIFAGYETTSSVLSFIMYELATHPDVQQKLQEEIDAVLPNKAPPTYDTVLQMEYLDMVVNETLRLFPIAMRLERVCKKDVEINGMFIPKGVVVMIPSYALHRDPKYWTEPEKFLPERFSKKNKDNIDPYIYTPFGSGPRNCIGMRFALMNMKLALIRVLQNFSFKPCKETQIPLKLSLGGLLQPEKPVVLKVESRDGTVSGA

| SMILES | pKa [1] | IC50 (Renin [2]) | IC50 (Renin [3]) | bioavailability [4] | IC50 (Cytochrome P450 3A4) |
| --- | --- | --- | --- | --- | --- |
| O=C(C1=C(c2ccc(CCCOc3c(F)ccc(F)c3Cl)cc2)C[C@H]2CNC[C@H]1N2)N(Cc1cccc(Cl)c1Cl)C1CC1 | 8.2 | 0.4 nM | 36 nM | – | – |
| O=C(C1=C(c2ccc(CCCOc3c(F)ccc(F)c3Cl)cc2)C[C@H]2COC[C@H]1N2)N(Cc1cccc(Cl)c1Cl)C1CC1 | 6.5 | 0.68 nM | 55 nM | – | – |
| O=C(C1=C(c2ccc(CCCOc3c(F)ccc(F)c3Cl)cc2)C[C@H]2CCC[C@H]1N2)N(Cc1cccc(Cl)c1Cl)C1CC1 | – | 1.1 nM | 113 nM | – | – |
| O=C(C1=C(c2ccc(CCCOc3c(F)ccc(F)c3Cl)cc2)C[C@H]2CS(=O)(=O)C[C@H]1N2)N(Cc1cccc(Cl)c1Cl)C1CC1 | – | 6.4 nM | – | – | – |
| COc1cccc(CN(C(=O)C2=C(c3ccc(CCCOc4c(F)ccc(F)c4Cl)cc3)C(C)(C)CNC2)C2CC2)c1C | – | 170 nM | 7400 nM | 10% | – |
| COc1cccc(CN(C(=O)C2=C(c3ccc(CCCOc4c(F)ccc(F)c4Cl)cc3)C[C@H]3C[S+]([O-])C[C@H]2N3)C2CC2)c1C (some centres undefined) | – | 64 nM | – | – | – |
| COc1cccc(CN(C(=O)C2=C(c3ccc(CCCOc4c(F)ccc(F)c4Cl)cc3)C3(CC3)CNC2)C2CC2)c1C | – | 210 nM | 7400 nM | 10% | – |
| O=C(C1=C(c2ccc(CCCOc3c(F)ccc(F)c3Cl)cc2)C[C@H]2CC[C@H]1N2)N(Cc1cccc(Cl)c1Cl)C1CC1 | – | 0.55 nM | 47 nM | – | 1900 nM |
| O=C(C1=C(c2ccc(CCCOc3c(F)ccc(F)c3Cl)cc2)C2(CC2)CNC1)N(Cc1cccc(Cl)c1Cl)C1CC1 | – | 34 nM | 4000 nM | 10% | – |
| CC1(C)CNCC(C(=O)N(Cc2cccc(Cl)c2Cl)C2CC2)=C1c1ccc(CCCOc2c(F)ccc(F)c2Cl)cc1 | – | 31 nM | 2000 nM | 10% | – |
| COc1cccc(CN(C(=O)C2=C(c3ccc(CCCOc4c(F)ccc(F)c4Cl)cc3)C[C@H]3CNC[C@H]2N3)C2CC2)c1C | 3.6 | 1.37 nM | 54 nM | – | – |
| COc1cccc(CN(C(=O)C2=C(c3ccc(CCCOc4c(F)ccc(F)c4Cl)cc3)C[C@H]3CCC[C@H]2N3)C2CC2)c1C | – | 0.92 nM | 101 nM | – | – |
| O=C(C1=C(c2ccc(CCCOc3c(F)ccc(F)c3Cl)cc2)C(F)(F)CNC1)N(Cc1cccc(Cl)c1Cl)C1CC1 | – | 800 nM | – | 10% | – |
| COc1cccc(CN(C(=O)C2=C(c3ccc(CCCOc4c(F)ccc(F)c4Cl)cc3)C[C@H]3COC[C@H]2N3)C2CC2)c1C | 6.5 | 0.49 nM | 42 nM | – | 1000 nM |
| COc1cccc(CN(C(=O)C2=C(c3ccc(CCCOc4c(F)ccc(F)c4Cl)cc3)C[C@H]3CC[C@H]2N3)C2CC2)c1C | – | 0.74 nM | 43 nM | – | – |
| COc1cccc(CN(C(=O)C2=C(c3ccc(CCCOc4c(F)ccc(F)c4Cl)cc3)CCNC2)C2CC2)c1C | – | 2 nM | 87 nM | 10% | – |
| COc1cccc(CN(C(=O)C2=C(c3ccc(CCCOc4c(F)ccc(F)c4Cl)cc3)C(F)(F)CNC2)C2CC2)c1C | – | 330 nM | – | 10% | – |
| Cc1cc(Cl)c(OCCOc2ccc(C3=C(C(=O)N(Cc4cccc(Cl)c4Cl)C4CC4)CNCC3)cc2)c(Cl)c1 | – | – | – | 10% | – |
| O=C(C1=C(c2ccc(CCCOc3c(F)ccc(F)c3Cl)cc2)CCNC1)N(Cc1cccc(Cl)c1Cl)C1CC1 | – | 1.2 nM | 53 nM | 10% | 1300 nM |
| O=C(C1=C(c2ccc(CCCOc3cc(F)ccc3Br)cc2)CCNC1)N(Cc1ccccc1Cl)C1CC1 | – | – | – | 10% | – |
